Converted amounts (≈) assume the structure as drawn.
Assays:
Type in all cases: functional
[1] = tested on: Staphylococcus aureus; test: Antimicrobial activity against Staphylococcus aureus ATCC 25923 after 24 hrs by microdilution assay; settings: ATCC 25923, 24 h
In short: (§1)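 Broth microdilution in Müller-Hinton broth, run only for compounds giving zones >12 mm. Stock at 1000 µg/mL in DMF, then twofold dilutions of 500 down to 3.125 µg/mL. Wells inoculated with 10^6 CFU/mL.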

[2] = tested on: Staphylococcus aureus; test: Antimicrobial activity against Staphylococcus aureus ATCC 25923 after 24 hrs by agar diffusion assay
In short: (§2)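 Filter-paper disks (5 mm) loaded with test solution at 1 mg/mL in DMF, placed on agar seeded with the bacterium, in triplicate. DMF alone served as control. Plates incubated at 37 °C for 24 h. Read-out is the mean diameter of the inhibition zone in mm.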

[3] = tested on: Streptococcus pyogenes; test: Antimicrobial activity against Streptococcus pyogenes ATCC 19615 after 24 hrs by microdilution assay; settings: ATCC 19615, 24 h; in short: as §1
[4] = tested on: Streptococcus pyogenes; test: Antimicrobial activity against Streptococcus pyogenes ATCC 19615 after 24 hrs by agar diffusion assay; in short: as §2
[5] = tested on: Pseudomonas; test: Antimicrobial activity against Pseudomonas phaseolicola GSPB 2828 after 24 hrs by microdilution assay; settings: GSPB 2828, 24 h; in short: as §1
[6] = tested on: Pseudomonas; test: Antimicrobial activity against Pseudomonas phaseolicola GSPB 2828 after 24 hrs by agar diffusion assay; in short: as §2
[7] = tested on: Pseudomonas fluorescens; test: Antimicrobial activity against Pseudomonas fluorescens S 97 after 24 hrs by microdilution assay; settings: S 97, 24 h; in short: as §1
[8] = tested on: Pseudomonas fluorescens; test: Antimicrobial activity against Pseudomonas fluorescens S 97 after 24 hrs by agar diffusion assay; in short: as §2
[9] = tested on: Fusarium oxysporum; test: Antimicrobial activity against Fusarium oxysporum after 48 hrs by microdilution assay
In short: (§3)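 Broth microdilution in Sabouraud liquid medium, run only for compounds giving zones >12 mm. Stock at 1000 µg/mL in DMF, then twofold dilutions of 500 down to 3.125 µg/mL. Wells inoculated with 10^6 CFU/mL.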

[10] = tested on: Fusarium oxysporum; test: Antimicrobial activity against Fusarium oxysporum after 48 hrs by agar diffusion assay
[11] = tested on: Aspergillus fumigatus; test: Antimicrobial activity against Aspergillus fumigatus after 48 hrs by microdilution assay; in short: as §3
[12] = tested on: Aspergillus fumigatus; test: Antimicrobial activity against Aspergillus fumigatus after 48 hrs by agar diffusion assay

Structure (SMILES)	MIC [1]	inhibition zone (IZ) [2]	MIC [3]	inhibition zone (IZ) [4]	MIC [5]	inhibition zone (IZ) [6]	MIC [7]	inhibition zone (IZ) [8]	MIC [9]	inhibition zone (IZ) [10]	MIC [11]	inhibition zone (IZ) [12]
O=C(N[C@H](CO)[C@H](O)c1ccc([N+](=O)[O-])cc1)C(Cl)Cl [CHLORAMPHENICOL]	3.12 µg/mL (≈ 9.67 µM)	42 mm	3.12 µg/mL (≈ 9.67 µM)	44 mm	6.25 µg/mL (≈ 19.3 µM)	37 mm	6.25 µg/mL (≈ 19.3 µM)	38 mm	–	–	–	–
Nc1c(C(=O)c2ccccc2)sc(Nc2ccccc2)c1C(=O)Nc1nc2ccccc2s1	6.25 µg/mL (≈ 13.3 µM)	38 mm	6.25 µg/mL (≈ 13.3 µM)	37 mm	50 µg/mL (≈ 106 µM)	19 mm	50 µg/mL (≈ 106 µM)	20 mm	100 µg/mL (≈ 213 µM)	14 mm	–	–
Cc1cc(O)n2nc(Nc3ccccc3)c(C(=O)Nc3nc4ccccc4s3)c2n1	25 µg/mL (≈ 60 µM)	25 mm	6.25 µg/mL (≈ 15 µM)	37 mm	25 µg/mL (≈ 60 µM)	26 mm	50 µg/mL (≈ 120 µM)	19 mm	100 µg/mL (≈ 240 µM)	15 mm	100 µg/mL (≈ 240 µM)	14 mm
O=c1c2c(Nc3ccccc3)n[nH]c2ncn1-c1nc2ccccc2s1	100 µg/mL (≈ 277 µM)	15 mm	100 µg/mL (≈ 277 µM)	15 mm	6.25 µg/mL (≈ 17.3 µM)	38 mm	100 µg/mL (≈ 277 µM)	15 mm	50 µg/mL (≈ 139 µM)	19 mm	100 µg/mL (≈ 277 µM)	15 mm
CC(=O)OCC1=C(C(=O)O)N2C(=O)[C@@H](NC(=O)Cc3cccs3)[C@H]2SC1 [CEPHALOTHIN]	6.25 µg/mL (≈ 15.8 µM)	36 mm	6.25 µg/mL (≈ 15.8 µM)	37 mm	6.25 µg/mL (≈ 15.8 µM)	38 mm	6.25 µg/mL (≈ 15.8 µM)	37 mm	–	–	–	–
Cc1cc(C)c2c(n1)[nH]n1c(=N)c(C(=O)Nc3nc4ccccc4s3)nnc21	100 µg/mL (≈ 256 µM)	14 mm	100 µg/mL (≈ 256 µM)	15 mm	100 µg/mL (≈ 256 µM)	15 mm	12.5 µg/mL (≈ 32 µM)	32 mm	25 µg/mL (≈ 64 µM)	26 mm	50 µg/mL (≈ 128 µM)	19 mm
Nc1[nH]nc(-c2cn(-c3ccccc3)nc2-c2ccccc2)c1C(=O)Nc1nc2ccccc2s1	12.5 µg/mL (≈ 26.2 µM)	32 mm	6.25 µg/mL (≈ 13.1 µM)	38 mm	100 µg/mL (≈ 209 µM)	14 mm	50 µg/mL (≈ 105 µM)	20 mm	50 µg/mL (≈ 105 µM)	19 mm	–	–
Nc1sc2c(c1C(=O)Nc1nc3ccccc3s1)CCCC2	6.25 µg/mL (≈ 19 µM)	38 mm	6.25 µg/mL (≈ 19 µM)	38 mm	100 µg/mL (≈ 304 µM)	14 mm	100 µg/mL (≈ 304 µM)	16 mm	100 µg/mL (≈ 304 µM)	15 mm	50 µg/mL (≈ 152 µM)	19 mm
CCOC(=O)c1sc(Nc2ccccc2)c(C(=O)Nc2nc3ccccc3s2)c1N	3.12 µg/mL (≈ 7.13 µM)	43 mm	6.25 µg/mL (≈ 14.3 µM)	38 mm	50 µg/mL (≈ 114 µM)	19 mm	–	–	100 µg/mL (≈ 228 µM)	14 mm	12.5 µg/mL (≈ 28.5 µM)	31 mm
N#C/C(C(=O)Nc1nc2ccccc2s1)=C1\SCC(=O)N1c1ccccc1	100 µg/mL (≈ 255 µM)	15 mm	100 µg/mL (≈ 255 µM)	14 mm	100 µg/mL (≈ 255 µM)	15 mm	100 µg/mL (≈ 255 µM)	17 mm	100 µg/mL (≈ 255 µM)	14 mm	50 µg/mL (≈ 127 µM)	19 mm
Nc1c(C(=O)Nc2nc3ccccc3s2)sc(=S)n1-c1ccccc1	12.5 µg/mL (≈ 32.5 µM)	32 mm	100 µg/mL (≈ 260 µM)	14 mm	50 µg/mL (≈ 130 µM)	20 mm	100 µg/mL (≈ 260 µM)	16 mm	12.5 µg/mL (≈ 32.5 µM)	31 mm	100 µg/mL (≈ 260 µM)	16 mm
O=C1CSC(CC(=O)Nc2nc3ccccc3s2)=N1	25 µg/mL (≈ 85.8 µM)	26 mm	25 µg/mL (≈ 85.8 µM)	25 mm	100 µg/mL (≈ 343 µM)	14 mm	6.25 µg/mL (≈ 21.5 µM)	37 mm	100 µg/mL (≈ 343 µM)	16 mm	50 µg/mL (≈ 172 µM)	20 mm
N#C/C(C(=O)Nc1nc2ccccc2s1)=C1/SC=C(c2ccccc2)N1c1ccccc1	50 µg/mL (≈ 110 µM)	19 mm	100 µg/mL (≈ 221 µM)	15 mm	100 µg/mL (≈ 221 µM)	14 mm	50 µg/mL (≈ 110 µM)	19 mm	100 µg/mL (≈ 221 µM)	15 mm	6.25 µg/mL (≈ 13.8 µM)	38 mm
C[C@@H]1C[C@@H]([C@H](O)CC2CC(=O)NC(=O)C2)C(=O)[C@@H](C)C1 [CYCLOHEXIMIDE]	–	–	–	–	–	–	–	–	3.12 µg/mL (≈ 11.1 µM)	43 mm	3.12 µg/mL (≈ 11.1 µM)	42 mm
O=C(Nc1nc2ccccc2s1)c1c(Nc2ccccc2)n[nH]c1/N=C\c1cn(-c2ccccc2)nc1-c1ccccc1	3.12 µg/mL (≈ 5.38 µM)	44 mm	6.25 µg/mL (≈ 10.8 µM)	37 mm	100 µg/mL (≈ 172 µM)	15 mm	50 µg/mL (≈ 86.1 µM)	19 mm	25 µg/mL (≈ 43.1 µM)	26 mm	100 µg/mL (≈ 172 µM)	14 mm
O=C(Nc1nc2ccccc2s1)c1c(Nc2ccccc2)nn2c(-c3cccs3)ccnc12	100 µg/mL (≈ 213 µM)	14 mm	100 µg/mL (≈ 213 µM)	15 mm	100 µg/mL (≈ 213 µM)	15 mm	50 µg/mL (≈ 107 µM)	18 mm	6.25 µg/mL (≈ 13.3 µM)	37 mm	25 µg/mL (≈ 53.4 µM)	26 mm
